The results in this text go back to ChEMBL document CHEMBL3745614, “Potent and selective N-(4-sulfamoylphenyl)thiourea-based GPR55 agonists” (Eur J Med Chem, 2016).

Structures are written as SMILES.

The EC50 is the concentration that produces a half-maximal response.

Assay [1] has as its target T1, G-protein coupled receptor 55 (Homo sapiens, UniProt Q9Y2T6). The experiment in a line: Agonist activity at human GPR55 expressed in CHOK1 cells at 10 uM by pathHunter beta-arrestin assay relative to control. As to conditions: CHO-K1. It is filed as cell-based. In short, it runs like this:
(§1)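 PathHunter eXpress GPR55 CHO-K1 β-arrestin kit run per the kit protocol, compounds screened at 10 μM. Luminescence read and expressed as percentage of the signal from bovine liver LPI at 1 μM. Mean with range of two experiments, each done in duplicate.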

Assay [2] has as its target T2, Lysophosphatidylserine lipase ABHD12 (Homo sapiens) (UniProt Q8N2K0).
T2 sequence (whole entry): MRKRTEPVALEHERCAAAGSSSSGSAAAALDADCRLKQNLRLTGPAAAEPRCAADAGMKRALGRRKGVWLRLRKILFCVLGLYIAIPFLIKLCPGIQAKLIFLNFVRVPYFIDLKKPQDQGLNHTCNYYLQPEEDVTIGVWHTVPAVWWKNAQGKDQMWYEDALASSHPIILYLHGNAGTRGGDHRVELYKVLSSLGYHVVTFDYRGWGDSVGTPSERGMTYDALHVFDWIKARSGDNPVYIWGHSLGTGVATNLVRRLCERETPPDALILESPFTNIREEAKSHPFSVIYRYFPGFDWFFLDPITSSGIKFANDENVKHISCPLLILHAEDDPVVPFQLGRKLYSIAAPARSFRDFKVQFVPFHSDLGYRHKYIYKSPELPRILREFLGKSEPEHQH
The experiment in a line: Inhibition of human ABHD12 expressed in […] cells using 2-AG as substrate assessed as glycerol liberation at 10 uM preincubated for 30 mins followed by 2-AG addition measured for 90 mins by fluorescent glycerol assay relative to control. It is filed as cell-based. Also noted: scale not given: the % may be the effect or the level left. In outline:
(§2)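 Lysates of HEK293 cells transiently overexpressing hABHD6 or hABHD12, 0.3 μg protein/well. Pretreated 30 min with DMSO or compound, then 2-AG added (12.5 μM final). Glycerol release coupled enzymatically to H2O2-dependent resorufin formation; fluorescence (ex 530/em 590 nm) followed kinetically for 90 min.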

Assay [3] addresses Cannabinoid receptor 1 (Homo sapiens) (UniProt P21554). Briefly: Agonist activity at CBR1 (unknown origin) assessed as [35S]GTPgammaS binding at 10 uM by […] assay relative to control. It is filed as functional. Background: Binding of GTPγS marks nucleotide exchange on a G protein.
For assay [4], the target named is Cannabinoid receptor 2 (Homo sapiens) (UniProt P34972). The experiment in a line: Antagonist activity at human CBR2 assessed as [35S]GTPgammaS binding at 10 uM by […] assay relative to control. It is filed as functional. On the set-up: scale not given: the % may be the effect or the level left.
The target in assay [5] is T3, Fatty-acid amide hydrolase 1 (Homo sapiens) (UniProt O00519).
T3 sequence (whole entry): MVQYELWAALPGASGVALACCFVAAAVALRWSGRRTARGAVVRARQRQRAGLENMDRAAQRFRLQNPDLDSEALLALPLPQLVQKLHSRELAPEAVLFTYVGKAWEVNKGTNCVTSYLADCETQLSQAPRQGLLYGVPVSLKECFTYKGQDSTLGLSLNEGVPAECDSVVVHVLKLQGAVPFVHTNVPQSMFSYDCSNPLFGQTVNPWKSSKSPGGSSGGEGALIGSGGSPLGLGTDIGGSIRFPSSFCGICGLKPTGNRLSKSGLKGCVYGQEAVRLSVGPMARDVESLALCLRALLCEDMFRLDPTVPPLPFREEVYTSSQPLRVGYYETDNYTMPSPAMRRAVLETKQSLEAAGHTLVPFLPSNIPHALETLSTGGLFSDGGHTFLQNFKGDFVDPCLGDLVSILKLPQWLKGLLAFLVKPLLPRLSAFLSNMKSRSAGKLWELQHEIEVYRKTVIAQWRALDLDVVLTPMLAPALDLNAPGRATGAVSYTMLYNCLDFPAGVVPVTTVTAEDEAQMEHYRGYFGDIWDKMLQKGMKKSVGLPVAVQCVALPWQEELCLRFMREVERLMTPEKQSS
The experiment in a line: Inhibition of human FAAH expressed in African green monkey COS-7 cell membranes using [3H]-AEA as substrate assessed as residual activity at 10 uM preincubated for 10 mins followed by substrate addition measured after 10 mins by liquid scintillation counting analysis relative to control. In short, it runs like this: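 Membranes of COS-7 cells overexpressing hFAAH, 1 μg protein per incubation. Substrate 20 μM AEA including 10 nM [3H]AEA (60 Ci/mmol). Compounds tested at 10 μM.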

Assay [6] deals with T4, Monoacylglycerol lipase ABHD6 (Homo sapiens) (UniProt Q9BV23).
T4 sequence (whole entry): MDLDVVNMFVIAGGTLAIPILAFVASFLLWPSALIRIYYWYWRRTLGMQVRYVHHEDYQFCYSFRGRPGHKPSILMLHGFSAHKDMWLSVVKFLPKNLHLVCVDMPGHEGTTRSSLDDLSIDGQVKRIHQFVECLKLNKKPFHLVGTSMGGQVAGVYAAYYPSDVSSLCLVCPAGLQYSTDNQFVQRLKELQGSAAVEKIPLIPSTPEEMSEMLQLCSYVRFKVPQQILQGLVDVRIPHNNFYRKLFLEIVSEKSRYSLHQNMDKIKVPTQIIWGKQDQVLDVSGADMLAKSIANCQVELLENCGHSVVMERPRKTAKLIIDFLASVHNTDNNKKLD
The experiment in a line: Inhibition of human ABHD6 expressed in […] cells using 2-AG as substrate assessed as glycerol liberation at 10 uM preincubated for 30 mins followed by 2-AG addition measured for 90 mins by fluorescent glycerol assay relative to control. It is filed as cell-based. Also noted: scale not given: the % may be the effect or the level left. In short, it runs like this:
as §2

Assay [7] addresses Cannabinoid receptor 2 (Homo sapiens) (UniProt P34972). The experiment in a line: Agonist activity at CBR2 (unknown origin) assessed as [35S]GTPgammaS binding at 10 uM by […] assay relative to control. It is filed as functional.
For assay [8], the target named is T5, Monoglyceride lipase (Homo sapiens) (UniProt Q99685).
T5 sequence (whole entry): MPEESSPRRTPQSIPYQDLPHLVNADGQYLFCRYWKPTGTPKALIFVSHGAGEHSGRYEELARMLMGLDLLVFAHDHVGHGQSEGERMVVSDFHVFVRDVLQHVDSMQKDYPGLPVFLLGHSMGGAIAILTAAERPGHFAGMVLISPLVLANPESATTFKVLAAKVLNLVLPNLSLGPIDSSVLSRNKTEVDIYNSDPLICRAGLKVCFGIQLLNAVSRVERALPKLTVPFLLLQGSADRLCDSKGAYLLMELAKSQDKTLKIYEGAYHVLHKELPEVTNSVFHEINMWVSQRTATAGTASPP
The experiment in a line: Inhibition of human MGL expressed in […] cells using 2AG as substrate assessed as residual activity at 10 uM preincubated for 10 mins followed by substrate addition measured after 10 mins by HPLC analysis. It is filed as cell-based. In outline:
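Lysates of HEK cells overexpressing hMGL, 2.5 μg protein per incubation, substrate at 50 μM. Compounds tested at 10 μM.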

Assay [9] addresses Cannabinoid receptor 1 (Homo sapiens) (UniProt P21554). The experiment in a line: Antagonist activity at human CBR1 assessed as [35S]GTPgammaS binding at 10 uM by radiometric assay relative to control. Also noted: scale not given: the % may be the effect or the level left.
For assay [10], the target named is T1, G-protein coupled receptor 55. The experiment in a line: Agonist activity at human GPR55 expressed in HEK293 cells assessed as calcium signalling by fura 2-based digital epifluorescence microscopy. It is filed as functional, cell-based. In short, it runs like this:
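HEK293 cells stably expressing GPR55, grown on poly-L-lysine coated glass coverslips and serum-starved overnight. Compounds applied by bath perfusion in HEPES-buffered saline at 30-32 °C. Single-cell fura 2 ratiometric imaging (350/380 nm) every 5 s. Peak responses pooled from 24 cells (12 random cells from each of two experiments) per concentration; EC50 with 95% CI from concentration-response curves. ARA-LPI used as reference agonist.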

Assay [11] shares this target. The experiment in a line: Agonist activity at human GPR55 expressed in CHOK1 cells at 10 uM by pathHunter beta-arrestin assay relative to LPI. It is filed as cell-based. To be noted: CHO-K1. In outline: as §1
The target of assay [12] is T4, Monoacylglycerol lipase ABHD6 (Homo sapiens). Briefly: Inhibition of human ABHD6 expressed in […] cells using 2-AG as substrate assessed as glycerol liberation at 1 uM preincubated for 30 mins followed by 2-AG addition measured for 90 mins by fluorescent glycerol assay relative to control. Also noted: scale not given: the % may be the effect or the level left. It is filed as cell-based. In outline:
as §2

Sequence of Cannabinoid receptor 2 (Homo sapiens) (P34972 whole entry): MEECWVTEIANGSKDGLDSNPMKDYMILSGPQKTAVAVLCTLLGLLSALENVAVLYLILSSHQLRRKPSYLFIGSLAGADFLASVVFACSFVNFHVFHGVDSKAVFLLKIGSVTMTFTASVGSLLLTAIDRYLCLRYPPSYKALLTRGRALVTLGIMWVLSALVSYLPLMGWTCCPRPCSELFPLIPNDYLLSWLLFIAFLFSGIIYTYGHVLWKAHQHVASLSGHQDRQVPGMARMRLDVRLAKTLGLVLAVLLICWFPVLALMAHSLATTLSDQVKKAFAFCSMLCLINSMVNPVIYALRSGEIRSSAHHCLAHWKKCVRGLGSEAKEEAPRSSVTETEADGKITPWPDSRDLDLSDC
T1 sequence (Q9Y2T6 whole entry): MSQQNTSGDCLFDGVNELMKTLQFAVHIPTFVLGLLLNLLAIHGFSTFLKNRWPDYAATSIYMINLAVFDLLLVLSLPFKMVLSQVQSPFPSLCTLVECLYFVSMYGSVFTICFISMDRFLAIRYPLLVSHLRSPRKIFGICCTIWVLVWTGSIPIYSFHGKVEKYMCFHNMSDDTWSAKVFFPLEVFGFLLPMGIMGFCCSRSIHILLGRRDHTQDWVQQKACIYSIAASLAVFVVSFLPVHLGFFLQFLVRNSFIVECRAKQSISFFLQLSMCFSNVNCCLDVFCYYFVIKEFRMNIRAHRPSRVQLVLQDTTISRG
Sequence of Cannabinoid receptor 1 (Homo sapiens) (P21554 whole entry): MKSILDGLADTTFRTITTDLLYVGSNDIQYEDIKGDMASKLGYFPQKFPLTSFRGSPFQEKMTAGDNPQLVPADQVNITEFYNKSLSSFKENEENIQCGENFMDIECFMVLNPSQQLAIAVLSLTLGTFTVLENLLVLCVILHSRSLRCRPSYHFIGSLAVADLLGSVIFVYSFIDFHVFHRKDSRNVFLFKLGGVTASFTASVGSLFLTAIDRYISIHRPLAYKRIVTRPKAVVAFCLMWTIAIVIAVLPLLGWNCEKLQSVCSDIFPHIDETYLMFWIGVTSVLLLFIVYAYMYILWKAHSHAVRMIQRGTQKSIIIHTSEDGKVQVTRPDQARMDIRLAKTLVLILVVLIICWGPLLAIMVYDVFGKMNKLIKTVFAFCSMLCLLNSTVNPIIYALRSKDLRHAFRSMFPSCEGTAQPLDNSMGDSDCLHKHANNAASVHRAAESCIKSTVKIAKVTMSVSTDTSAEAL

Consider `C=CCN(CC=C)S(=O)(=O)c1ccc(NC(=S)NC(=O)c2ccc(-c3ccccc3)cc2)cc1`, for which the Activity stood at 176% in assay [1]; 72% in [2]; 95% in [3]; 105% in assay [4]; 92% in assay [5]; 74% in assay [6]. Also, the Activity in [7] turned out to be 100%; in assay [8], 96%; in assay [9], 80%.
`CN1CCN(S(=O)(=O)c2ccc(NC(=S)NC(=O)c3ccc(-c4ccccc4)cc3)cc2)CC1`: the Activity was 218% in assay [1]; 81% in assay [2]; 101% in assay [3]; 95% in assay [4]; 101% in assay [5]; 148% in assay [11]. The Activity is 76% in assay [6], 101% in assay [7], 97% in assay [8] and 91% in assay [9]. For the same compound, in assay [10], the EC50 was found to be 0.218 µM.
For the compound `COc1ccc(C(=O)NC(=S)Nc2ccc(S(=O)(=O)NC(C)C)cc2)cc1`, the Activity in assay [1] worked out at 91%; in [2], 78%; in [3], 93%; in assay [4] it was 92%; in [5], 103%; in [12], 102%. Moreover, the Activity in [11] came to 62%; in assay [6] it was 66%; in assay [7], 90%; in assay [8], 93%; in [9], 95%.
On to `CCCCc1ccc(NS(=O)(=O)c2ccc(NC(=S)NC(=O)c3ccc(-c4ccccc4)cc3)cc2)cc1`, for which the Activity is 134% in assay [1]; 83% in [2]; 96% in [3]; 100% in [4]; 95% in assay [5]; 91% in [11]. Besides, the Activity in assay [6] stood at 97%; in assay [7] it was 90%; in assay [8], 104%; in assay [9] it was 78%.
For the compound `CCCCC/C=C\C/C=C\C/C=C\C/C=C\CCCC(=O)OC[C@@H](O)COP(=O)(O)O[C@@H]1[C@@H](O)[C@H](O)[C@@H](O)[C@H](O)[C@@H]1O`, the EC50 in [10] came out at 0.0202 µM.
Consider `CC(=O)NS(=O)(=O)c1ccc(NC(=S)NC(=O)c2cccc3ccccc23)cc1`, for which the Activity was found to be 99% in assay [1]; 82% in [2]; 96% in assay [3]; 97% in [4]; 107% in [5]; 66% in assay [11]. Further, the Activity in assay [6] was 88%; in [7], 94%; in [8] it was 98%; in assay [9], 101%.
`CN(C)S(=O)(=O)c1ccc(NC(=S)NC(=O)c2ccc(-c3ccccc3)cc2)cc1`: the Activity was 148% in assay [1]; 74% in [2]; 105% in assay [3]; 96% in [4]; 54% in assay [5]; 101% in assay [11]. The Activity in assay [6] was found to be 79%; in assay [7] it was 90%; in assay [8], 93%; in assay [9] it was 96%. Moreover, the EC50 in [10] was 0.0557 µM.
Consider `Cc1ccc(C(=O)NC(=S)Nc2ccc(S(=O)(=O)NC(C)C)cc2)c(Br)c1`, for which the Activity in assay [1] was 105%; in [2] it was 74%; in [3], 103%; in assay [4] it was 100%; in assay [5], 97%; in assay [12], 106%. Besides, the Activity turned out to be 70% in assay [11]; 59% in assay [6]; 88% in assay [7]; 89% in assay [8]; 88% in assay [9].
Turning to `NS(=O)(=O)c1ccc(NC(=S)NC(=O)c2ccc(-c3ccccc3)cc2)cc1`, the Activity in assay [1] was determined as 150%; in [2], 84%; in assay [3] it was 147%; in assay [4] it was 89%; in assay [5], 34%; in assay [6], 85%. Besides, the Activity was determined as 95% in assay [7], 94% in assay [8] and 119% in assay [9].
In the case of `CC(=O)NS(=O)(=O)c1ccc(NC(=S)NC(=O)c2ccc(C(C)C)cc2)cc1`, the Activity in assay [1] is 99%; in [2], 88%; in [3], 100%; in assay [4], 92%; in assay [5], 103%; in assay [11], 67%. Moreover, the Activity in [6] came out at 81%; in [7], 96%; in assay [8], 99%; in assay [9] it was 98%.
In the case of `O=C(NC(=S)Nc1ccc(S(=O)(=O)Nc2ccc(Cl)cc2)cc1)c1ccc(-c2ccccc2)cc1`, the Activity was 231% in [1]; 82% in [2]; 93% in assay [3]; 101% in assay [4]; 89% in assay [5]; 158% in assay [11]. The Activity in [6] was found to be 93%; in assay [7], 94%; in assay [8], 105%; in [9], 84%.
